Experimental data from different studies.
Lines come from different studies, so protocols differ.
Target: 5'-AMP-activated protein kinase catalytic subunit alpha-1 (PRKAA1, Homo sapiens, UniProt Q13131)

CC(C)(C)c1nc(-c2cccc(NS(=O)(=O)c3c(F)cccc3F)c2F)c(-c2ccnc(N)n2)s1 — remaining activity (enzyme activity; inhibitor; radiometric; 1 µM): 49%
Nc1ncnc2occ(-c3ccc(NC(=O)Nc4cc(C(F)(F)F)ccc4F)cc3)c12 — remaining signal (cell-free assay; 20 µM): 5.3%
Cc1ccc(C(=O)Nc2ccc(CN3CCN(C)CC3)c(C(F)(F)F)c2)cc1C#Cc1cnc2cccnn12 — remaining activity (enzyme activity; 23.5 nM): 73%
C=CC(=O)Nc1cc(Nc2nccc(Nc3cc(Cl)c(F)cc3C(C)(C)O)n2)c(OC)cc1N1CC[C@@H](N(C)C)C1 — inhibition (enzyme activity; inhibitor; 1 µM): -6%
COc1cccc2c(NCc3ccccc3)nc(-n3c(N)nc4ccccc43)nc12 — inhibition (target engagement in cells; inhibitor; chemoproteomics; 20 mM): 8.3%
FC(F)(F)Oc1cccc(-c2cnc3ccc(-c4ccncc4)nn23)c1 — activity vs control (enzyme activity; inhibitor; radiometric; 1 µM): 81%
Cc1ncc([N+](=O)[O-])n1C(=NO)c1ccccc1C(F)(F)F — inhibition (enzyme activity; inhibitor; 10 µM): 7.33%
CC(C)(C)c1nc2c(s1)c1nc(N)ncc1c1ccc(NS(=O)(=O)c3c(F)cccc3F)c(F)c12 — remaining activity (enzyme activity; inhibitor; radiometric; 1 µM): 81%
O=C(Nc1cccnn1)N1CC(C/C=C/c2cncc(Oc3ccc(C(F)(F)F)cn3)n2)C1 — remaining binding (cell-free assay; competition with immobilised ligand; 1 µM): 100%
CN1CC(Oc2cnc(C#N)cc2-c2ccn3nc(NC(=O)C4CC4)cc3c2)C1 — inhibition (enzyme activity; inhibitor; 1 µM): 5%
CCc1ccccc1C(=O)Nc1n[nH]c2c(C)c(F)c(C3C(C#N)=C(C)N(C)C(C)=C3C#N)cc12 — remaining binding (cell-free assay; competition with immobilised ligand; 1 µM): 7.5%
CCN1CCN(Cc2ccc(NC(=O)c3ccc(C)c(Oc4ccnc5[nH]ccc45)c3)cc2C(F)(F)F)CC1 — inhibition (target engagement in cells; inhibitor; chemoproteomics; Huh-7; 1 µM): -32.8%
CCCCNc1ncc2c(-c3ccc(F)cc3)nn(C[C@H]3CC[C@H](N)CC3)c2n1 — inhibition (target engagement in cells; inhibitor; chemoproteomics; 20 mM): 22.8%
Nc1cnc(N2CCc3cc(S(=O)(=O)Nc4c(F)cc(Cl)cc4F)cc(N4CCCC4=O)c32)nc1 — remaining binding (cell-free assay; competition with immobilised ligand; 1 µM): 100%
